Assay results taken from ChEMBL document CHEMBL4610001 (J Med Chem, 2020).
The source made the active and inactive calls. The rule behind the calls is not given here.

Assays:
[1] = biological target: T1, Lysophosphatidic acid receptor 1 (Homo sapiens, UniProt Q92633); assay: Agonist activity at LPA1 receptor (unknown origin) stably expressed in rat RH7777 cells assessed as increase in intracellular calcium level at 10 uM by Fluo-4 NW dye based fluorescence assay; assay type: functional, cell-based
T1 sequence (Q92633 whole entry): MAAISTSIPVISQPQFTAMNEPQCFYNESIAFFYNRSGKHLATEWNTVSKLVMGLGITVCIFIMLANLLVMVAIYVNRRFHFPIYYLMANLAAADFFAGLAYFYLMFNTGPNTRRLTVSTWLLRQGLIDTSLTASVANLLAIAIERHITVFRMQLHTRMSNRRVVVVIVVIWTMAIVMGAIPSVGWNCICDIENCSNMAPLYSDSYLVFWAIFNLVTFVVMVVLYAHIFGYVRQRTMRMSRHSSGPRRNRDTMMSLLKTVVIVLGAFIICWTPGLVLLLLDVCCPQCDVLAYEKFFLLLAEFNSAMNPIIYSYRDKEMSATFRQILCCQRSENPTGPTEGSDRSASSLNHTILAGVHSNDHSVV
Summary of the method: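 LPA1-stably transfected RH7777 hepatoma cells on poly-D-lysine, 50000 cells/well, cultured overnight. Loaded with Fluo-4 NW plus […] for 30 min at 37°C, then 30 min at rt. Compound added at 120 s of a 240 s read (ex 494/em 525 nm). Response taken as maximum minus baseline, relative to the 10 μM LPA control; ionomycin 10 μM also included. Run in triplicate.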

[2] = Stability of the compound in culture medium assessed as parent compound remaining incubated for up to 8 hrs by HPLC-MS; assay type: physicochemical; conditions: read-out: Stability
Summary of the method: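 Compound from a 50 mM DMSO stock was added to culture medium pre-warmed to 37°C and incubated at 37°C. Aliquots were quenched in cold acetonitrile, iced 10 min and centrifuged. Supernatants were analysed by HPLC-MS in SIM mode, with peak area normalised to an internal standard.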

[3] = Stability of the compound in PBS at pH 7.4 assessed as parent compound remaining incubated up to 8 hrs by HPLC-MS; assay type: physicochemical; conditions: read-out: Stability
Summary of the method: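 Compound from a 25 mM DMSO stock was diluted into PBS pH 7.4 and kept at rt. Parent compound remaining at each time point was measured by HPLC-MS in SIM mode, with peak area normalised to an internal standard.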

[4] = biological target: T1, Lysophosphatidic acid receptor 1; assay: Agonist activity at LPA1 receptor (unknown origin) stably expressed in rat RH7777 cells assessed as increase in intracellular calcium level by Fluo-4 NW dye based fluorescence assay; assay type: functional, cell-based
[5] = biological target: Lysophosphatidic acid receptor 1 (Rattus norvegicus) (UniProt P61794); assay: Agonist activity at LPA1 receptors in Wistar rat DRG neurons assessed as increase in calcium influx at 500 nM measured after 10 secs in presence of capsaicin by Fluo-4 NW dye based inverted microscopic method; assay type: functional
Sequence of Lysophosphatidic acid receptor 1 (Rattus norvegicus) (P61794 whole entry, the tested form may be a part): as the sequence (Q92633 whole entry) above, with I4A, I8S, P22Q, H40Y, I61V, E193D, N194H, I269V, S331N, T335N counted along it

[6] = biological target: T1, Lysophosphatidic acid receptor 1; assay: Agonist activity at recombinant human full-length LPA1 receptor expressed in dhfr- deficient CHO cells assessed as increase in intracellular calcium flux measured for 1 min by fluo-3AM dye based FLIPR assay; assay type: functional, cell-based
[7] = biological target: Lysophosphatidic acid receptor 1 (Rattus norvegicus) (UniProt P61794); assay: Agonist activity at LPA1 receptors in Wistar rat DRG neurons assessed as increase in calcium influx at 10 uM measured after 10 secs in presence of capsaicin by Fluo-4 NW dye based inverted microscopic method; assay type: functional
Summary of the method: (§1)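 DRG neurons from 3–5-day-old Wistar rats were collagenase-digested and cultured 48 h with NGF. Cells loaded with 5 μM Fluo-4AM and 0.02% pluronic in HEPES-buffered HBSS pH 7.4 for 1 h at 37°C, then perfused at rt. Compound given at 10 μM final (from 10 mM DMSO stock) as 10 s pulses. Capsaicin and 40 mM KCl (10 s, viability) also applied. Signal is peak minus baseline fluorescence; a response is >20% over baseline.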

[8] = biological target: Lysophosphatidic acid receptor 1 (Rattus norvegicus) (UniProt P61794); assay: Induction of LPA1 receptor desensitization in Wistar rat DRG neurons assessed as reduction in calcium influx at 10 uM treated twice after 10 secs in presence of capsaicin by Fluo-4 NW dye based inverted microscopic method; assay type: functional; summary of the method: as §1
[9] = biological target: Lysophosphatidic acid receptor 1 (Rattus norvegicus) (UniProt P61794); assay: Agonist activity at LPA1 receptors in Wistar rat DRG neurons assessed as increase in neuronal activity at 10 uM incubated for 15 secs in presence of capsaicin by Microelectrode Array
Summary of the method: (§2)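 Neonatal Wistar rat DRG neurons, cultured 48 h on poly-L-lysine/laminin-coated 60-electrode MEA chips. Compound perfused at 10 μM final for 15 s at 2 mL/min. Extracellular activity recorded at 25 kHz; output is mean spike frequency.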

[10] = biological target: Lysophosphatidic acid receptor 1 (Rattus norvegicus) (UniProt P61794); assay: Agonist activity at LPA1 receptors in Wistar rat DRG neurons assessed as increase in neuronal activity at 10 uM incubated for 15 secs in presence of capsazepine by Microelectrode Array; summary of the method: as §2
[11] = biological target: T1, Lysophosphatidic acid receptor 1; assay: Binding affinity to LPA1 receptor (unknown origin) by cell-based backscattering interferometry
[12] = biological target: Lysophosphatidic acid receptor 1 (Rattus norvegicus) (UniProt P61794); assay: Induction of LPA1 receptor desensitization in Wistar rat DRG neurons assessed as reduction in neuronal activity at 10 uM treated for 15 secs twice with 4 mins interval in presence of capsazepine by microelectrode Array; summary of the method: as §2
[13] = biological target: Lysophosphatidic acid receptor 1 (Rattus norvegicus) (UniProt P61794); assay: Induction of LPA1 receptor desensitization in Wistar rat DRG neurons assessed as reduction in neuronal activity at 10 uM treated for 15 secs twice with 4 mins interval in presence of capsaicin by microelectrode Array; summary of the method: as §2

For CCCCCCCC/C=C\CCCCCCCC(=O)OC[C@@H](O)Cc1nnn[nH]1, the Activity [1] was “inactive”.
In the case of O=C(CCCCCCc1ccccc1)OC[C@@H](O)COP(=O)(O)O, the Activity [1] is reported as “inactive”.
For O=C(CCCCCCc1ccc(-c2ccccc2)cc1)OC[C@@H](O)COP(=O)(O)O, the Activity [1] was “inactive”.
For O=C(CCCCCCCCCc1ccccc1)O[C@H](CBr)COP(=O)(O)O, the remaining at 8 h [2] was > 85% and the remaining at 8 h [3] was > 85%.
With O=C(CCCCCCCCCc1ccccc1)OC[C@@H]1CC(F)(C(=O)O)C(=O)O1 (stereo partly drawn) the Activity [1] was “inactive”.
CCCCCCCC/C=C\CCCCCCCC(=O)O[C@H](CBr)COP(=O)(O)O gave an EC50 [4] of 3.2 µM.
In the case of CCCCCCCC/C=C\CCCCCCCC(=O)OCCCC(F)(C(=O)O)C(=O)O, the Activity [1] is reported as “inactive”.
For O=C(CCCCCCCCc1ccccc1)O[C@H](CBr)COP(=O)(O)O, the Activity [1] was “inactive”.
In the case of O=C(CCCCCCCc1ccccc1)OC[C@@H](O)COP(=O)(O)O, the Activity [1] is reported as “inactive”.
For CCCCCC/C=C\CCCCCCCC(=O)O[C@H](CBr)COP(=O)(O)O, the Activity [1] was “inactive”.
In the case of COc1cc(CNC(=O)CCCC/C=C/C(C)C)ccc1O, the Activity [5] is reported as “Active”.
For CCCCCC/C=C\CCCCCCCC(=O)OC[C@@H]1C[C@@](F)(C(=O)O)C(=O)O1, the Activity [1] was “inactive”.
O=C(CCCCCCCCCCCCc1ccc(-c2ccccc2)cc1)OC[C@@H](O)COP(=O)(O)O gave an EC50 [4] of 19 µM.
With CO[C@H](COC(=O)CCCCCCCCCc1ccccc1)CC(F)(C(=O)O)C(=O)O the Activity [1] was “inactive”.
With CCCCCC/C=C\CCCCCCCC(=O)OC[C@@H]1C[C@](F)(C(=O)O)C(=O)O1 the Activity [1] was “inactive”.
For CCCCCCCC/C=C\CCCCCCCC(=O)OC[C@@H]1CC(C(=O)O)C(=O)O1 (stereo partly drawn), the Activity [1] was “inactive”.
With CCCCCCCC/C=C\CCCCCCCC(=O)NC[C@H](CC(F)(C(=O)O)C(=O)O)OC the Activity [1] was “inactive”.
In the case of O=C(CCCCCCCCCCc1ccccc1)O[C@H](CBr)COP(=O)(O)O, the Activity [1] is reported as “inactive”.
For CCCCCCCCCC/C=C\CCCCCCCC(=O)OC[C@@H](O)COP(=O)(O)O, the Activity [1] was “inactive”.
CC1CCC2(C)c3[nH]c4ccccc4c3CCN2C1 (stereo not drawn) gave an EC50 [6] of 3.6 µM.
For CCCCCCCC/C=C\CCCCCCCC(=O)OC[C@@H](O)COc1ccc(B(O)O)cc1, the Activity [1] was “inactive”.
With CCCCCCCC/C=C\CCCCCCCC(=O)OC[C@@H](O)COCC(=O)O the Activity [1] was “inactive”.
In the case of CCCCCCCC/C=C\CCCCCCCC(=O)OC[C@@H](O)COP(=O)(O)O [LYSOPHOSPHATIDIC ACID], the Activity [7] is reported as “Active”, the Activity [8] is reported as “Active” and the Activity [9] is reported as “Active”. For the same compound, the EC50 [4] was 0.83 µM, the Activity [10] was “Active” and the Kd [11] was 0.0056 µM. For the same compound, the Activity [12] was “Active” and the Activity [13] was “Active”.
For O=C(CCCCCCCCCCCCCCc1ccccc1)OC[C@@H](O)COP(=O)(O)O, the Activity [1] was “inactive”.
For CCCCCCCC/C=C\CCCCCCCC(=O)OCCCC(C(=O)O)C(=O)O, the Activity [1] was “inactive”.
